The values below come from ChEMBL document CHEMBL1142981, “Identification and synthesis of a novel selective partial PPARdelta agonist with full efficacy on lipid metabolism in vitro and in vivo” (J Med Chem, 2007).

The source made the active and inactive calls. The rule behind the calls is not given here.

For data set [1], the system named is Mus musculus. Kind of data set: Decrease in insulin level in human ApoB100/CETP transgenic mouse at 5 mg/kg, po after 6 weeks by ELISA relative to control. It is filed as functional. Set-up: scale not given: the % may be the effect or the level left.
In data set [2] the target is T1, Peroxisome proliferator-activated receptor gamma (Homo sapiens, UniProt P37231).
T1 sequence (P37231 whole entry): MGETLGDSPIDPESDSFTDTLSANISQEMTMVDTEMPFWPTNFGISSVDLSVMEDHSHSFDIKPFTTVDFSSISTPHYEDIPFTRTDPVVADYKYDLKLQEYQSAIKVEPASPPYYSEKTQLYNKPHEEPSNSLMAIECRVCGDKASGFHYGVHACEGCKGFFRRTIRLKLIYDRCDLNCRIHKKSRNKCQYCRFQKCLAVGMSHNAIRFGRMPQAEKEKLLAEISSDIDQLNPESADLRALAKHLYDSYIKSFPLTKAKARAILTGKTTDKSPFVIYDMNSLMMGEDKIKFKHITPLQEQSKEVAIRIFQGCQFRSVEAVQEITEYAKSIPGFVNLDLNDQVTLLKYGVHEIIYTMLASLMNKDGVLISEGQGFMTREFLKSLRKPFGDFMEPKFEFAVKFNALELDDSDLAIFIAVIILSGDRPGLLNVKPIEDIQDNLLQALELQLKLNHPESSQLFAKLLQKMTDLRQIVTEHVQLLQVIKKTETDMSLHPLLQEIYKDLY
In kind it is cell-based, HEK293.

Data set [3] has as its system Mus musculus. Kind of data set: Decrease in triglycerides level in human ApoB100/CETP transgenic mouse at 5 mg/kg, po after 6 weeks relative to control. In kind it is functional. Set-up: scale not given: the % may be the effect or the level left.
In data set [4] the test system is Mus musculus. Kind of data set: Decrease in triglycerides level in human ApoB100/CETP transgenic mouse at 10 mg/kg, po after 6 weeks relative to control. It is filed as functional. Set-up: scale not given: the % may be the effect or the level left.
The test system of data set [5] is Mus musculus. Kind of data set: Decrease in triglycerides level in human ApoB100/CETP transgenic mouse at 20 mg/kg, po after 6 weeks relative to control. In kind it is functional. Set-up: scale not given: the % may be the effect or the level left.
Data set [6] concerns Mus musculus. Kind of data set: Increase in HDL level in human ApoB100/CETP transgenic mouse at 5 mg/kg, po after 6 weeks relative to control. In kind it is functional.
In data set [7] the test system is Mus musculus. Kind of data set: Decrease in HbA1c level in human ApoB100/CETP transgenic mouse at 20 mg/kg, po after 6 weeks relative to control. In kind it is functional. Set-up: scale not given: the % may be the effect or the level left.
Data set [8] deals with T2, Peroxisome proliferator-activated receptor delta (Homo sapiens, UniProt Q03181).
T2 sequence (Q03181 whole entry): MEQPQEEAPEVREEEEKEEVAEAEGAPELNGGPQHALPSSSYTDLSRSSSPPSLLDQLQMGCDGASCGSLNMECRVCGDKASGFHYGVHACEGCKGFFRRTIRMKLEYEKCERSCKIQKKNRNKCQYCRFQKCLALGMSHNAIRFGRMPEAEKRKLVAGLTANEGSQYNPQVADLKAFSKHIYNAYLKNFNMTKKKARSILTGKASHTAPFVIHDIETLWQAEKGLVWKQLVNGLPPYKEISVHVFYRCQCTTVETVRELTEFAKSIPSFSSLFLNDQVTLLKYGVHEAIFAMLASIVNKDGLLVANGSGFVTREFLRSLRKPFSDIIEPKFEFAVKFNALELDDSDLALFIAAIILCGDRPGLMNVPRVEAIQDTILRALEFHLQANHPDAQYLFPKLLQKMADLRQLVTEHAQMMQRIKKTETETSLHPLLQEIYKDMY

Data set [9] deals with T3, Peroxisome proliferator-activated receptor alpha (Homo sapiens, UniProt Q07869).
T3 sequence (Q07869 whole entry): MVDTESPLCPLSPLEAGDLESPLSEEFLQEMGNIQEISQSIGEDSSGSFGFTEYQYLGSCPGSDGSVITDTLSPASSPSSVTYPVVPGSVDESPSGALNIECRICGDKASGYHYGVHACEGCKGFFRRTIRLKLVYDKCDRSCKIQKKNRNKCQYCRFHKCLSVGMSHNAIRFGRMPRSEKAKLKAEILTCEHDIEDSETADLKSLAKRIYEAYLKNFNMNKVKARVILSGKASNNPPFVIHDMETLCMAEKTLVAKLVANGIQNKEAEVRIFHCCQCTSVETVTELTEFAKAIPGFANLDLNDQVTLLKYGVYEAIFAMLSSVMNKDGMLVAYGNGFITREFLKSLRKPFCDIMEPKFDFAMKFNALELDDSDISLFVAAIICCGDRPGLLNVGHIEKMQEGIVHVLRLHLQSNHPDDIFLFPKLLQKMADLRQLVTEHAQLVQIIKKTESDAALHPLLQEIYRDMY
Kind of data set: Activity at human liver PPAR alpha expressed in HEK293 cells by PPAR-GAL4 transactivation assay. In kind it is cell-based.

Data set [10] deals with Mus musculus. Kind of data set: Decrease in LDL level in human ApoB100/CETP transgenic mouse at 10 mg/kg, po after 6 weeks relative to control. In kind it is functional. Set-up: scale not given: the % may be the effect or the level left.
Data set [11] is described as follows: Oral bioavailability in Sprague-Dawley rat at 2.06 mg/kg. It is filed as ADME, organism-based. The note with it: in vivo. In outline:
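Male SD rats received a single p.o. or i.v. dose (n = 8 per route) in 5% ethanol, 10% HPCD and phosphate buffer, pH 7.5-8.0. At 5, 15, 30, 60, 90, 120, 240 and 360 min one rat was sacrificed per time point. EDTA plasma was assayed by high turbulence LC-MS/MS. Cmax and bioavailability were taken from oral dosing; volume of distribution is at steady state.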

The test system of another data set is L6. Kind of data set: Effect on glucose oxidation in rat L6 cells. It is filed as functional, cell-based. In outline:
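Differentiated rat L6 cells handled as for the fatty acid oxidation assay, with tritiated palmitate replaced by 10 µCi/mL [5-3H]-D-glucose; oxidation measured as 3H-H2O released into medium after TCA stop, collected by overnight equilibration at 50 °C and scintillation counting. FCCP served as positive control.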

Data set [12] has as its system Mus musculus. Kind of data set: Decrease in total ketone bodies level in human ApoB100/CETP transgenic mouse at 10 mg/kg, po after 6 weeks relative to control. It is filed as functional. Set-up: scale not given: the % may be the effect or the level left.
Data set [13] addresses T4, Peroxisome proliferator-activated receptor alpha (Mus musculus) (UniProt P23204).
T4 sequence (whole entry): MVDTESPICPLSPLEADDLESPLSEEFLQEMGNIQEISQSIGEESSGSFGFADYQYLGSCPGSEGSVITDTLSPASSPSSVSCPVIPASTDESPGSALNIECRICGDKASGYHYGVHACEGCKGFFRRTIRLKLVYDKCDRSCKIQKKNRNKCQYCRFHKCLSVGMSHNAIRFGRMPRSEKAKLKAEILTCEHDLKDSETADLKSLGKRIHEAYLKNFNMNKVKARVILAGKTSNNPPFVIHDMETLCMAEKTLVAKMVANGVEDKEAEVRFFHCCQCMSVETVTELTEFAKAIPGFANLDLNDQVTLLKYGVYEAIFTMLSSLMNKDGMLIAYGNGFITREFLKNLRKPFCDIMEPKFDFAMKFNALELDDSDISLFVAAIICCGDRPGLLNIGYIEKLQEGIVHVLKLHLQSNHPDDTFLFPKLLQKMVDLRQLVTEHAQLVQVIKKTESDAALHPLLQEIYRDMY
Kind of data set: Agonist activity at mouse PPAR alpha expressed in HEK293 cells up to 30 uM by PPAR-GAL4 transactivation assay. It is filed as functional, cell-based.

Data set [14] deals with Mus musculus. Kind of data set: Increase in total ketone bodies level in human ApoB100/CETP transgenic mouse at 5 mg/kg, po after 6 weeks relative to control. In kind it is functional.

For `O=C(O)COc1ccc(SCC=C(c2ccc(Br)cc2)c2ccc(Br)cc2)cc1Cl`, the Activity in the data set on Mus musculus [1] was found to be 11%; in the data set on Mus musculus [3], 15%; in the data set on Mus musculus [4], 7%; in the data set on Mus musculus [5], 5%; in the data set with Mus musculus [6], 24%; in the data set with Mus musculus [7], 12%. Moreover, the Activity in the data set with Mus musculus [10] worked out at 12%; in the data set on Mus musculus [12], 10%; with Mus musculus [14], 5%. The results for the EC50 in data set [2], in data set [8] and in data set [9] were more than 10 µM, 0.053 µM and more than 10 µM, respectively. Further, the bioavailability in [11] came out at 46%. Besides, the result (with L6; in [13]) was inactive.
